Assay outcomes as filed in PubChem.
MrgX1 antag: antagonists of human MrgX1 receptor, primary screen, HEK293 cells, Fluo-4 calcium flux | Mas-related G-protein coupled receptor member X1 (Homo sapiens), Q96LB2 | BAM8-22 antagonism; stronger effect = lower value | B-score at 10 µM | 310,000 tested, 1.3% active;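 active = calcium-response B-score plate-corrected more than 3 library SD below zero, starting fluorescence within 5 deviations, no agonist response on first addition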;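 note: peak minus trough fluorescence over baseline after final BAM8-22 challenge near maximal dose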
Target sequence (Q96LB2 whole entry, looked up): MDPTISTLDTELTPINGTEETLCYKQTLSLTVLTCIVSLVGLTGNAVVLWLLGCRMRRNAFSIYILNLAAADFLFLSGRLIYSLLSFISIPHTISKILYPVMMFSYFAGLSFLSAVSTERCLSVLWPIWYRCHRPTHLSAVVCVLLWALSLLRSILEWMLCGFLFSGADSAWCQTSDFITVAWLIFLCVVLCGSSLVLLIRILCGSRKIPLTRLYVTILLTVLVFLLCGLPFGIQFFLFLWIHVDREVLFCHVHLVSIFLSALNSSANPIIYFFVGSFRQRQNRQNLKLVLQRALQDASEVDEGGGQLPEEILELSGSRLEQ
MrgX1 PAM: positive allosteric modulators of MrgX1, primary screen, HEK293 cells, Fluo-4 calcium flux; FDSS; stronger effect = higher value; Mas-related G-protein coupled receptor member X1 (Homo sapiens), Q96LB2; B-score at 10 µM; 310,000 tested, 0.63% active;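 active = plate-corrected calcium response at least 3 library SD above typical, normal starting fluorescence, not activating the receptor alone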;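 note: compound read alongside a low EC10 to EC30 dose of BAM8-22 agonist; peak minus trough fluorescence over baseline measured at the second addition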
MrgX1 agonist: agonists of human MrgX1 receptor, primary screen, HEK293 cells, Fluo-4 calcium flux | B-score at 10 µM | Fluo-4 calcium fluorescence, agonist mode; stronger effect = higher value | Mas-related G-protein coupled receptor member X1 (Homo sapiens), Q96LB2 | 310,000 tested, 0.44% active;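 active = calcium response B-score plate-corrected fluorescence ratio at least 3 library SD, with starting fluorescence B-score inside 5 SD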
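Assay system: MrgX1-expressing HEK293 cells / Amount: fifteen thousand cells per well / Doses: test compound in the initial addition of three / Timing: cells plated overnight, dye loaded 0.5 h 37 °C, 0.5 h room temperature / Technique: kinetic calcium dye fluorescence, Fluo-4 NW / Control set: positive and negative controls per plate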
RGS4 act: RGS4 potentiators or activators, primary screen, cell-based, HEK293 M3R inducible RGS4, calcium flux; carbachol calcium flux Fluo4; stronger effect = lower value; B-score at 10 µM; 310,000 tested, 0.92% active;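 active = B-score of the integrated calcium signal more than 4 SD below the library mean, with starting fluorescence not abnormally high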;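 note: negative B-score means reduced calcium response which marks RGS4 activation or potentiation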
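Detection: kinetic calcium fluorescence imaging with Fluo4-AM dye, 2 µM / Material: HEK293 cells with stable M3R and inducible RGS4 / Schedule: recording 10 s baseline at 1 Hz, 100 s post-agonist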
RGS4 block: RGS4 inhibitors, primary screen, cell-based, HEK293 M3R inducible RGS4, calcium flux; B-score at 10 µM; AID 463165, 2010; Fluo-4 calcium flux; stronger effect = higher value; triggered by carbachol at its EC20; 310,000 tested, 0.45% active;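 active = B-score, a plate-corrected calcium signal, over three deviations above library mean, with baseline fluorescence within five deviations of library mean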;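 note: RGS4 expression induced by doxycycline in cells with stable M3 receptor; B-score is computed from the integrated fluorescence ratio over baseline after carbachol; higher B-score means a larger calcium signal and so more RGS4 inhibition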
Target sequence (P49798 whole entry, looked up): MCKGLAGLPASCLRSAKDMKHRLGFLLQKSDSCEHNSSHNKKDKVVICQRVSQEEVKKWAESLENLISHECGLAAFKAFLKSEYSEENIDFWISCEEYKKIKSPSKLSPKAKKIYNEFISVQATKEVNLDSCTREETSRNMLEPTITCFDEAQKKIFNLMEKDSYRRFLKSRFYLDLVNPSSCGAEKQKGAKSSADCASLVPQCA
Lipid droplet: inhibitors of hepatocyte lipid droplet formation, primary screen, imaging, high-throughput imaging, BODIPY stain; inhibition, % at 6.5 µM; 240,000 tested, 0.4% active; AML12 mouse hepatocytes, oleate lipid droplets; AID 1656, 2009;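 active = lipid droplet intensity inhibited by at least 50%, with more than 500 cells counted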
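Test system: AML12 hepatocytes (mouse); reagent: oleate loading, 100 µM; dosing: one dose, 6.5 µM compound; incubation: overnight exposure; signal: fluorescence imaging, 20x objective, two fields per well; read-out basis: % inhibition of corrected integrated BODIPY droplet signal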
MrgX1 antag conf: MrgX1 receptor antagonists, duplicate retest, confirmation, HEK293 cells, Fluo-4 calcium flux; shares compounds with MrgX1 antag; BAM8-22 calcium flux; stronger effect = lower value; remaining BAM8-22 calcium response % of control (stronger effect = lower value), % at 10 µM; 2,300 tested, 19% active;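 active = remaining agonist calcium response no higher than 100% minus 3 SD of agonist-only control wells, with starting fluorescence near control levels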;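 note: agonist BAM8-22 given at a near maximal EC90 to ECmax level; peak minus minimum fluorescence divided by baseline after agonist addition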
HEK293 Ca flux: nonspecific calcium signal in parental HEK293, confirmation, counter-screen for MrgX1 antagonist project, parental HEK293 cells, Fluo-4 calcium flux; shares compounds with MrgX1 antag; fluorescence ratio F(max-min)/F0 at 10 µM; 4,000 tested, 2% active; Fluo-4 calcium fluorescence, FDSS;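 active = duplicate-averaged calcium fluorescence ratio at least three times the standard deviation of buffer wells, a nonspecific response in parental cells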
HEK293 Ca counter: calcium response in parental HEK293 cells, primary screen, counter-screen for MrgX1 allosteric activator project, cell-based, Fluo-4 calcium flux, duplicate | Fluo-4 fluorescence ratio; stronger effect = higher value | 4,000 tested, 0.4% active | shares compounds with MrgX1 antag | fluorescence ratio F(max-min)/F0 at 10 µM;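 active = calcium fluorescence ratio, averaged over duplicates, at least 3 SD of the buffer-well ratio, meaning a nonspecific response in receptor-free cells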;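 note: untransfected parental HEK293 lacking MrgX1 used as counterscreen for MrgX1 allosteric activators; fluorescence change taken during the second addition on a kinetic imager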
HEK293 Ca cntr2: calcium response in parental HEK293 cells, primary screen, counter-screen for MrgX1 agonist project, cell-based, Fluo-4 calcium flux, duplicate, agonist mode; shares compounds with MrgX1 antag; Fluo-4 calcium fluorescence (FDSS); stronger effect = higher value; fluorescence ratio F(max-min)/F0 at 10 µM; 4,000 tested, 8.7% active; AID 624115, 2012;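 active = calcium fluorescence ratio at least three times the spread of buffer wells, meaning a non-specific response in parental cells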
Of the large screens only hits and unclear results are named; the others gave an inactive call (follow-up assays come after a bar, where shown). An excerpt weighted towards active compounds, which were near 3.8% of everything screened.

COc1ccccc1N1CCN(C2CCCCC2NS(=O)(=O)c2ccccc2)CC1 (stereo not drawn)	none
CCN(CC)S(=O)(=O)c1ccc2oc(C(=O)O)c(C)c2c1	none
O=C(CN(c1ccccn1)S(=O)(=O)c1ccc(F)cc1)Nc1ccccc1	MrgX1 antag -6 | MrgX1 antag conf inactive | HEK293 Ca flux inactive | HEK293 Ca counter inactive | HEK293 Ca cntr2 inactive
Cc1sc(N2CCN(S(=O)(=O)c3ccc4c(c3)NC(=O)CO4)CC2)nc1-c1ccccc1	none
COc1ccc(NC(=O)Cn2nnc(C(=O)NCc3ccc4c(c3)OCO4)c2N)c(OC)c1	none
COc1ccc2[nH]c3c(c2c1)CCN1C(=O)N([C@@H](C)C(=O)NCCc2ccc(OC)c(OC)c2)C(=O)[C@]31C	none (no result: Lipid droplet)
CCN1CCN(Cc2c(O)ccc3c2O/C(=C\C=C\c2ccccc2)C3=O)CC1	none
Nn1c(COc2ccccc2F)nnc1SCC(=O)NC1CCCCC1	none (no result: Lipid droplet)
COC(=O)c1c(NC(=O)CSc2ccccc2N)sc(C)c1C	MrgX1 antag -4.7 | MrgX1 antag conf inactive | HEK293 Ca flux inactive | HEK293 Ca counter inactive | HEK293 Ca cntr2 inactive
Cc1nc(N)sc1C(=O)OCC(C)C	MrgX1 antag -8.7 | MrgX1 antag conf inactive | HEK293 Ca flux inactive | HEK293 Ca counter inactive | HEK293 Ca cntr2 inactive
CCOc1ccc(Cl)cc1S(=O)(=O)N1CCC(C(=O)NC2CC2)CC1	none
Cc1c(C(=O)c2cccc(F)c2)c2ccccn2c1CCC#N	MrgX1 antag -10.3 | MrgX1 antag conf 84.0% | HEK293 Ca flux inactive | HEK293 Ca counter inactive | HEK293 Ca cntr2 inactive
Nc1nonc1-c1nc2ccccc2n1CC(=O)N1CCCCC1	MrgX1 antag -5.43 (no result: Lipid droplet) | MrgX1 antag conf inactive | HEK293 Ca flux inactive | HEK293 Ca counter inactive | HEK293 Ca cntr2 inactive
CCN(Cc1ccccc1)S(=O)(=O)c1ccc2oc(C(=O)O)c(C)c2c1	MrgX1 antag -5.2 | MrgX1 antag conf inactive | HEK293 Ca flux inactive | HEK293 Ca counter inactive | HEK293 Ca cntr2 inactive
CCNc1nc(SCCOc2ccc(Cl)cc2Cl)nc(N(C)C)n1	none (no result: MrgX1 antag, MrgX1 PAM, MrgX1 agonist)
Cc1[nH]c2ccccc2c(=O)c1CN1CCCCC1	MrgX1 antag -6.8 | MrgX1 antag conf inactive | HEK293 Ca flux inactive | HEK293 Ca counter inactive | HEK293 Ca cntr2 inactive
Cc1nn2c3c(cnc2c1-c1ccccc1)C(=O)CC(c1ccccc1)C3 (stereo not drawn)	MrgX1 antag -5 (no result: Lipid droplet) | MrgX1 antag conf inactive | HEK293 Ca flux inactive | HEK293 Ca counter inactive | HEK293 Ca cntr2 inactive
O=C(NNC(=O)c1ccc(F)cc1F)c1ccc(-n2cnnn2)cc1	none
COc1ccc(NC(=O)Cn2nnc(-c3ccccc3NC(=O)c3cccs3)n2)cc1	MrgX1 antag -7 (no result: Lipid droplet) | MrgX1 antag conf inactive | HEK293 Ca flux inactive | HEK293 Ca counter inactive | HEK293 Ca cntr2 inactive
COc1ccc2c(=O)c(N3C(=O)c4ccccc4C3=O)c(C)oc2c1	MrgX1 antag -5.2 (no result: Lipid droplet) | MrgX1 antag conf inactive | HEK293 Ca flux inactive | HEK293 Ca counter inactive | HEK293 Ca cntr2 inactive
O=C1c2cccc3c(N4CCCCC4)ccc(c23)C(=O)N1c1cccc(O)c1	MrgX1 antag -5.2 | MrgX1 antag conf inactive | HEK293 Ca flux inactive | HEK293 Ca counter inactive | HEK293 Ca cntr2 inactive
CC(C)COc1ccc(C(=O)CCN2CCCCC2)cc1	none (no result: Lipid droplet)
O=C(COc1ccc(CO)cc1Cl)Nc1ccc(F)cc1	MrgX1 antag -6.6 | MrgX1 antag conf 85% | HEK293 Ca flux inactive | HEK293 Ca counter inactive | HEK293 Ca cntr2 inactive
CCOc1ccc(S(=O)(=O)NCc2ccc3c(c2)OCO3)cc1C(=O)O	none (no result: Lipid droplet)
COc1ccc(-c2nc3ccccc3nc2-c2ccccc2)cc1OC	none
Cc1ccc(N=Cc2cc3c(cc2O)OC(N)=C(C#N)C3c2ccccc2)cc1 (stereo not drawn)	MrgX1 antag -9.79 | MrgX1 antag conf 80.0% | HEK293 Ca flux inactive | HEK293 Ca counter inactive | HEK293 Ca cntr2 inactive
O=[N+]([O-])c1c(Nc2ccccc2)ccc2nonc12	none
O=C(CNc1cccc(S(=O)(=O)N2CCOCC2)c1)Nc1ccccc1F	MrgX1 antag -5.1 | MrgX1 antag conf inactive | HEK293 Ca flux inactive | HEK293 Ca counter inactive | HEK293 Ca cntr2 inactive
O=C1OCCC1Sc1nc2ccccc2c(=O)n1Cc1ccccc1 (stereo not drawn)	MrgX1 antag -6.1 | MrgX1 antag conf inactive | HEK293 Ca flux inactive | HEK293 Ca counter inactive | HEK293 Ca cntr2 inactive
COc1ccc(N2CC(C(=O)Nc3ccccc3N3CCCC3)CC2=O)c(OC)c1 (stereo not drawn)	MrgX1 antag -5.78 (no result: Lipid droplet) | MrgX1 antag conf inactive | HEK293 Ca flux inactive | HEK293 Ca counter inactive | HEK293 Ca cntr2 inactive
C=CCn1c(SCC(=O)c2c(N)n(CCC)c(=O)n(C)c2=O)nnc1-c1ccncc1	none
Cc1cc(=O)n2c3ccccc3n(CC(O)CN3CCCC3)c2c1C#N (stereo not drawn)	MrgX1 antag -5.3 (no result: Lipid droplet) | MrgX1 antag conf inactive | HEK293 Ca flux inactive | HEK293 Ca counter inactive | HEK293 Ca cntr2 inactive
Cc1ccccc1NS(=O)(=O)c1ccc2[nH]c(=O)[nH]c2c1	MrgX1 antag -5.6 | MrgX1 antag conf inactive | HEK293 Ca flux inactive | HEK293 Ca counter inactive | HEK293 Ca cntr2 inactive
CC1CCN(c2ccc3nnc(CCC(=O)N4CCN(c5ccc(F)cc5)CC4)n3n2)CC1	none
